In PMC4131791 (Memórias do Instituto Oswaldo Cruz, 2014) one finds IC50 data, which are given here for one molecule.

For the test, the system named is Trypanosoma cruzi (Tulahuen strain) expressing β-galactosidase, trypomastigote and amastigote forms. Type of test: cell-based. To be noted: L929, read-out: IC50 of the positive control. In a few lines: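 L929 fibroblasts were seeded at 4,000/well in phenol red-free RPMI-1640 with 10% FBS and glutamine, then left overnight at 37 °C with 5% CO2. Cells were infected with β-galactosidase Tulahuen trypomastigotes at 40,000/well for 2 h, and free parasites were washed out. After 48 h, test compound (about 100-2 µM, triplicate, from DMSO stocks) was added. After seven days of culture, 100 µM CPRG with 0.1% Nonidet P-40 was added overnight at 37 °C and A570 read. Results were expressed as % growth inhibition, with IC50 by linear interpolation. Benznidazole served as positive control.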

By IC50 is commonly meant the point on the concentration scale where inhibition reaches its midpoint.

Converted amounts (≈) assume the structure as drawn.

Take `O=C(Cn1ccnc1[N+](=O)[O-])NCc1ccccc1` [Benznidazole, benznidazole]: the IC50 came to 1 µg/mL (≈ 3.84 µM).
